In ChEMBL document CHEMBL1128369, “Haloanilino derivatives of pyrimidines, purines, and purine nucleoside analogs: synthesis and activity against human cytomegalovirus” (J Med Chem, 1995):

What was measured:
HEL [1] = test: Inhibition of human CMV DNA synthesis in CMV-infected HEL cells.; format: functional, cell-based
Procedure, shortened: (§1)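 Dot-blot hybridization. HEL cells in MEM + 10% FCS infected with HCMV AD169 at about 1 pfu/cell for 60–90 min. Medium replaced by 3-fold drug dilutions (4–6 concentrations, duplicate wells) or DMSO. Incubated 48–96 h at 37 °C, 5% CO2. SDS/pronase lysates spotted on nitrocellulose, hybridized with 32P-labeled cloned viral DNA probe and counted. IC50 is 50% inhibition of viral DNA.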

HEL [2] = test: Inhibition against DNA of uninfected HEL cells by incorporation of [3H]TdR.; format: functional, cell-based; settings: Homo sapiens
Procedure, shortened: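 About 1/3 confluent uninfected HEL monolayers in DMEM + 10% FCS, preincubated 24 h at 37 °C. Serial compound dilutions in DMSO (or DMSO alone) added to duplicate wells with [3H]thymidine 1 μCi/mL for 24 h. Cells lysed with 0.4 M NaOH, then 5% TCA precipitate collected on filters and counted. IC50 is 50% inhibition of incorporation.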

HEL [3] = test: Concentration that inhibits HCMV yield by 90% relative to control cultures without drugs; format: functional; settings: Homo sapiens
Procedure, shortened: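 HCMV AD169 infected HEL cells in 96-well plates at 0.1 pfu/cell for 30 min, washed twice, then given compound dilutions or DMSO diluent. Incubated 7 days at 37 °C. Cells scraped and sonicated. Progeny titered by end-dilution, in triplicate, 3- or 5-fold serial dilutions on fresh HEL cells, read after 14 days as the highest dilution with enumerable plaques.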

Nucleic Acid = test: Inhibitory activity against HCMV DNA polymerase in virus infected cells; format: functional, cell-based, Human betaherpesvirus 5
Procedure, shortened: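 HCMV DNA polymerase partially purified from HEL cells infected with AD169 (MOI 2, 3 days) by phosphocellulose and DEAE-cellulose chromatography. Assay buffer was 40 mM Tris-HCl pH 7.8 with 8 mM MgCl2, 100 mM KCl, 4 mM 2-mercaptoethanol, 0.1 mM dATP/dGTP/dCTP/[3H]dTTP and activated calf thymus DNA. Incubated 60 min at 37 °C; acid-precipitable counts measured. IC50 is the mean of duplicate experiments.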

HEL [4] = test: Inhibitory activity against HCMV DNA synthesis in virus infected cells; format: functional, cell-based; settings: Homo sapiens; procedure, shortened: as §1

IC50 (HEL [1]) | IC90 (HEL [3]) | IC50 (Nucleic Acid) | IC50 (HEL [4]) | SMILES | IC50 (HEL [2])
25 µM | 69 µM | 65 µM | 25 µM | Oc1cc(Nc2cc(Cl)cc(Cl)c2)nc(O)n1 | 100 µM
28 µM | 91 µM | 175 µM | 28 µM | Nc1nc(O)cc(Nc2cc(Cl)cc(Cl)c2)n1 | 95 µM
70 µM |  |  |  | Nc1nc(O)cc(Nc2ccc(Cl)c(F)c2)n1 | 165 µM
63 µM |  |  |  | Nc1nc(O)cc(Nc2cc(F)cc(F)c2)n1 | > 200 µM
20 µM |  |  |  | Nc1nc(O)cc(Nc2ccc(F)c(Cl)c2)n1 | 110 µM
8 µM | 16.8 µM | 250 µM | 8 µM | Nc1[nH]c(Nc2cc(Cl)cc(Cl)c2)nc2ncnc1-2 | 40 µM
7.9 µM |  |  |  | Nc1nc(Nc2cc(Cl)cc(Cl)c2)nc2c1ncn2COCCO | 1.4 µM
> 200 µM |  |  |  | Oc1cc(Nc2cc(F)cc(Cl)c2)nc(O)n1 | > 200 µM
> 200 µM |  |  |  | Nc1nc(O)cc(Nc2cc(F)cc(Cl)c2)n1 | > 200 µM
4.7 µM | 18 µM |  |  | Nc1nc(Cl)cc(Nc2cc(Cl)cc(Cl)c2)n1 | 32 µM
33 µM | 56 µM | 140 µM | 33 µM | Oc1[nH]c(Nc2cc(Cl)cc(Cl)c2)nc2ncnc1-2 | 400 µM
9.1 µM | 8.7 µM | 150 µM | 9.1 µM | Nc1nc(Cl)cc(Nc2ccc(Cl)c(Cl)c2)n1 | 31 µM
25 µM |  | 360 µM | 25 µM | Nc1nc(O)cc(Nc2ccc(Cl)c(Cl)c2)n1 | 32 µM

Continued, molecule first:

SMILES | IC50 (HEL [1]) | IC90 (HEL [3]) | IC50 (Nucleic Acid) | IC50 (HEL [4]) | IC50 (HEL [2])
OCCOCn1cnc2c(O)nc(Nc3cc(Cl)cc(Cl)c3)nc21 | 15.2 µM |  |  |  | 14 µM
OCCOCn1cnc2c(Cl)nc(Nc3cc(Cl)cc(Cl)c3)nc21 | 12.5 µM |  |  |  | 14.4 µM
Nc1nc(O)cc(Nc2ccc(F)c(F)c2)n1 | 115 µM |  |  |  | > 200 µM
Oc1cc(Nc2ccc(Cl)c(F)c2)nc(O)n1 | > 200 µM |  |  |  | > 200 µM
OC[C@H]1O[C@@H](n2cnc3c(O)nc(Nc4cc(Cl)cc(Cl)c4)nc32)C[C@@H]1O | 15.1 µM |  |  |  | 13 µM
OC[C@H]1O[C@@H](n2cnc3c(Cl)nc(Nc4cc(Cl)cc(Cl)c4)nc32)C[C@@H]1O | 7.9 µM |  |  |  | 3.4 µM
Nc1nc(Nc2cc(Cl)cc(Cl)c2)nc2c1ncn2[C@H]1C[C@H](O)[C@@H](CO)O1 | 8.6 µM |  |  |  | 0.5 µM
Nc1nc(Nc2cc(Cl)cc(Cl)c2)nc2c1ncn2COC(CO)CO | 47.9 µM |  |  |  | 5 µM
Oc1cc(Nc2cc(F)cc(F)c2)nc(O)n1 | > 200 µM |  |  |  | > 200 µM
OCC(CO)OCn1cnc2c(O)nc(Nc3cc(Cl)cc(Cl)c3)nc21 | 45 µM |  |  |  | 41.7 µM
Oc1[nH]c(Nc2ccc(Cl)c(Cl)c2)nc2ncnc1-2 | 12 µM |  | 330 µM | 12 µM | 60 µM
Oc1cc(Nc2ccc(Cl)c(Cl)c2)nc(O)n1 | 40 µM |  | 45 µM | 40 µM | > 200 µM
Nc1[nH]c(Nc2ccc(Cl)c(Cl)c2)nc2ncnc1-2 | 5 µM |  |  |  | 3.4 µM
Oc1cc(Nc2ccc(F)c(Cl)c2)nc(O)n1 | 140 µM |  |  |  | > 200 µM
Oc1cc(Nc2ccc(F)c(F)c2)nc(O)n1 | > 200 µM |  |  |  | > 200 µM
O=C(O)P(=O)(O)O [FOSCARNET SODIUM] | 15.5 µM |  |  |  | 
Nc1nc2c(ncn2COC(CO)CO)c(=O)[nH]1 [GANCICLOVIR] | 0.5 µM | 2.1 µM |  |  | 7 µM
